ChEMBL document CHEMBL3351887, “'Click' assembly of glycoclusters and discovery of a trehalose analogue that retards Aβ40 aggregation and inhibits Aβ40-induced neurotoxicity” (Bioorg Med Chem Lett, 2014)

Columns and labels:
[1] = biological target: Amyloid-beta precursor protein (Homo sapiens) (UniProt P05067); assay: Inhibition of amyloid beta-40 aggregation (unknown origin) assessed as extension of lag phase of Abeta40 aggregation by ThT fluorescence assay
Method in brief: (§1)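 Monomer-rich Aβ40 (35 µM, supernatant after NaOH dissolution, sonication and ultracentrifugation) was incubated with 10 nM–100 µM compound in 20 mM phosphate buffer pH 7.4 (I 0.15 M), with 20 µM ThT and 0.007% NaN3, quiescent at 37 °C. Fluorescence (ex 440, em 480 nm) was read every 5 min. Lag time came from an empirical sigmoidal nonlinear-regression fit; mean ± SE of four independent experiments.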

[2] = biological target: Amyloid-beta precursor protein (Homo sapiens) (UniProt P05067); assay: Inhibition of amyloid beta-40 aggregation (unknown origin) assessed as extension of lag phase of Abeta40 aggregation at 100 uM by ThT fluorescence assay; design: scale not given: the % may be the effect or the level left; method in brief: as §1
[3] = biological target: Amyloid-beta precursor protein (Homo sapiens) (UniProt P05067); assay: Inhibition of amyloid beta-40 aggregation (unknown origin) assessed as alpha-helix at 6 uM after 72 hrs by CD spectra analysis (reference value: 11 to 15%); design: scale not given: the % may be the effect or the level left
[4] = biological target: Amyloid-beta precursor protein (Homo sapiens) (UniProt P05067); assay: Inhibition of amyloid beta-40 aggregation (unknown origin) assessed as alpha-helix at 30 uM after 72 hrs by CD spectra analysis (reference value: 11 to 15%); design: scale not given: the % may be the effect or the level left
[5] = biological target: Amyloid-beta precursor protein (Homo sapiens) (UniProt P05067); assay: Inhibition of amyloid beta-40 aggregation (unknown origin) assessed as alpha-helix at 150 uM after 72 hrs by CD spectra analysis (reference value: 11 to 15%); design: scale not given: the % may be the effect or the level left
[6] = biological target: Amyloid-beta precursor protein (Homo sapiens) (UniProt P05067); assay: Inhibition of amyloid beta-40 aggregation (unknown origin) assessed as beta-sheet at 6 uM after 72 hrs by CD spectra analysis (reference value: 1 to 3%); design: scale not given: the % may be the effect or the level left
[7] = biological target: Amyloid-beta precursor protein (Homo sapiens) (UniProt P05067); assay: Inhibition of amyloid beta-40 aggregation (unknown origin) assessed as beta-sheet at 30 uM after 72 hrs by CD spectra analysis (reference value: 1 to 3%); design: scale not given: the % may be the effect or the level left
[8] = biological target: Amyloid-beta precursor protein (Homo sapiens) (UniProt P05067); assay: Inhibition of amyloid beta-40 aggregation (unknown origin) assessed as beta-sheet at 150 uM after 72 hrs by CD spectra analysis (reference value: 1 to 3%); design: scale not given: the % may be the effect or the level left
[9] = biological target: Amyloid-beta precursor protein (Homo sapiens) (UniProt P05067); assay: Inhibition of amyloid beta-40 aggregation (unknown origin) assessed as beta-turns at 6 uM after 72 hrs by CD spectra analysis (reference value: 0%); design: scale not given: the % may be the effect or the level left
[10] = biological target: Amyloid-beta precursor protein (Homo sapiens) (UniProt P05067); assay: Inhibition of amyloid beta-40 aggregation (unknown origin) assessed as beta-turns at 30 uM after 72 hrs by CD spectra analysis (reference value: 0%); design: scale not given: the % may be the effect or the level left
[11] = biological target: Amyloid-beta precursor protein (Homo sapiens) (UniProt P05067); assay: Inhibition of amyloid beta-40 aggregation (unknown origin) assessed as beta-turns at 150 uM after 72 hrs by CD spectra analysis (reference value: 0%); design: scale not given: the % may be the effect or the level left
[12] = biological target: Amyloid-beta precursor protein (Homo sapiens) (UniProt P05067); assay: Inhibition of amyloid beta-40 aggregation (unknown origin) assessed as unordered at 6 uM after 72 hrs by CD spectra analysis (reference value: 84 to 87%); design: scale not given: the % may be the effect or the level left
[13] = biological target: Amyloid-beta precursor protein (Homo sapiens) (UniProt P05067); assay: Inhibition of amyloid beta-40 aggregation (unknown origin) assessed as unordered at 30 uM after 72 hrs by CD spectra analysis (reference value: 84 to 87%); design: scale not given: the % may be the effect or the level left
[14] = biological target: Amyloid-beta precursor protein (Homo sapiens) (UniProt P05067); assay: Inhibition of amyloid beta-40 aggregation (unknown origin) assessed as unordered at 150 uM after 72 hrs by CD spectra analysis (reference value: 84 to 87%); design: scale not given: the % may be the effect or the level left
[15] = biological target: Amyloid-beta precursor protein (Homo sapiens) (UniProt P05067); assay: Inhibition of amyloid beta-40 aggregation (unknown origin) assessed as fibril width at 300 uM for 7 days at pH 7.4 by transmission electron microscopy (reference value: 12.3 +/- 1.2 nanometer)
Method in brief: (§2)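 Aβ40 (60 µM in control) was incubated quiescently with the compound at compound:Aβ40 molar ratios of 1:5, 1:1 and 5:1, pH 7.4, 37 °C, for 7 days. Fibril width and length were then measured from transmission electron microscopy images.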

[16] = biological target: Amyloid-beta precursor protein (Homo sapiens) (UniProt P05067); assay: Inhibition of amyloid beta-40 aggregation (unknown origin) assessed as fibril length at 300 uM for 7 days at pH 7.4 by transmission electron microscopy (reference value: > 2 micrometer); method in brief: as §2
[17] = Neuroprotective activity in C57BL/6 mouse primary cortical neurons assessed as reduction in amyloid beta-40-induced cell death at 40 uM pre-incubated with amyloid beta-40 for 6 hrs and measured after 48 hrs by trypan blue dye exclusion assay; assay type: functional, Cerebral cortex neuron; design: scale not given: the % may be the effect or the level left
Method in brief: (§3)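 Aβ40 (40 µM) was preincubated with or without compound for 6 h at 37 °C, at molar ratios 1:1 and 2.5:1 (compound:Aβ40). It was then added to 7–9-day-old primary cortical neurons cultured from 6 pregnant C57BL/6 mice. After 48 h, cells were stained with trypan blue and live and dead cells were counted. Values are mean + SE.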

[18] = Neuroprotective activity in C57BL/6 mouse primary cortical neurons assessed as reduction in amyloid beta-40-induced cell death at 100 uM pre-incubated with amyloid beta-40 for 6 hrs and measured after 48 hrs by trypan blue dye exclusion assay; assay type: functional, Cerebral cortex neuron; design: scale not given: the % may be the effect or the level left; method in brief: as §3
[19] = Toxicity in C57BL/6 mouse primary cortical neurons assessed as reduction in cell viability at 40 to 100 uM after 48 hrs by trypan blue dye exclusion assay; assay type: cell-based; conditions: cerebral cortex neuron

Sequence of Amyloid-beta precursor protein (Homo sapiens) (P05067 whole entry): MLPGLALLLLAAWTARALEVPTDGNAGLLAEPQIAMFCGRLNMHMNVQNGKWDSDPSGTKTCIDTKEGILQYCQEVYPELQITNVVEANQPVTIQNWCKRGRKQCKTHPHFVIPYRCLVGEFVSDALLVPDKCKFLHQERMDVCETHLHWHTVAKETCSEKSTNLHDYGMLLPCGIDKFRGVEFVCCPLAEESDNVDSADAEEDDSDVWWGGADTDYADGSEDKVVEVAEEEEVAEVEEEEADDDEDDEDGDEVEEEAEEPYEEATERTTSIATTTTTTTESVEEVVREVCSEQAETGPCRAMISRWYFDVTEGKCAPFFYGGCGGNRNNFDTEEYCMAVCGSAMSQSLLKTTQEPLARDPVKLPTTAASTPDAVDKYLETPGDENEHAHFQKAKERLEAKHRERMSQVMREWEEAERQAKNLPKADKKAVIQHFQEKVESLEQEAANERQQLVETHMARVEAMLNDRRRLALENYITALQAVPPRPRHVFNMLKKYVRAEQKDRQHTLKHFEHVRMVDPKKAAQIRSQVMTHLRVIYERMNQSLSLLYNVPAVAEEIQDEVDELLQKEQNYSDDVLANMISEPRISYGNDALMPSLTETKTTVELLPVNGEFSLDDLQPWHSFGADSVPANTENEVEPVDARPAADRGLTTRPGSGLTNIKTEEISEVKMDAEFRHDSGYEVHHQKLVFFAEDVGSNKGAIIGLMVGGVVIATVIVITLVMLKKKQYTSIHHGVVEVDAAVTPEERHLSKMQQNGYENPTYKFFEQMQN

SMILES | inhibition [1] | Activity [2] | Activity [3] | Activity [4] | Activity [5] | Activity [6] | Activity [7] | Activity [8] | Activity [9] | Activity [10] | Activity [11] | Activity [12] | Activity [13] | Activity [14] | Activity [15] | Activity [16] | Activity [17] | Activity [18] | Activity [19]
OC[C@H]1O[C@@H](n2cc(COCC(COCc3cn([C@@H]4O[C@H](CO)[C@@H](O)[C@H](O)[C@H]4O)nn3)(COCc3cn([C@@H]4O[C@H](CO)[C@@H](O)[C@H](O)[C@H]4O)nn3)COCC(COCc3cn([C@@H]4O[C@H](CO)[C@@H](O)[C@H](O)[C@H]4O)nn3)(COCc3cn([C@@H]4O[C@H](CO)[C@@H](O)[C@H](O)[C@H]4O)nn3)COCc3cn([C@@H]4O[C@H](CO)[C@@H](O)[C@H](O)[C@H]4O)nn3)nn2)[C@H](O)[C@@H](O)[C@@H]1O | Dose-dependent effect | 28% | – | – | – | – | – | – | – | – | – | – | – | – | – | – | – | – | –
OC[C@H]1O[C@H](O[C@H]2O[C@H](Cn3cc(COCC(COCc4cn(C[C@H]5O[C@H](O[C@H]6O[C@H](CO)[C@@H](O)[C@H](O)[C@H]6O)[C@H](O)[C@@H](O)[C@@H]5O)nn4)(COCc4cn(C[C@H]5O[C@H](O[C@H]6O[C@H](CO)[C@@H](O)[C@H](O)[C@H]6O)[C@H](O)[C@@H](O)[C@@H]5O)nn4)COCC(COCc4cn(C[C@H]5O[C@H](O[C@H]6O[C@H](CO)[C@@H](O)[C@H](O)[C@H]6O)[C@H](O)[C@@H](O)[C@@H]5O)nn4)(COCc4cn(C[C@H]5O[C@H](O[C@H]6O[C@H](CO)[C@@H](O)[C@H](O)[C@H]6O)[C@H](O)[C@@H](O)[C@@H]5O)nn4)COCc4cn(C[C@H]5O[C@H](O[C@H]6O[C@H](CO)[C@@H](O)[C@H](O)[C@H]6O)[C@H](O)[C@@H](O)[C@@H]5O)nn4)nn3)[C@@H](O)[C@H](O)[C@H]2O)[C@H](O)[C@@H](O)[C@@H]1O | Dose-dependent effect | 45% | 21% | 20% | 22% | 35% | 32% | 16% | 27% | 30% | 26% | 17% | 18% | 36% | 8.7 nm | < 2 µm | 45% | 59% | Non-toxic
